# Results reported in ChEMBL document CHEMBL2010757, “Cholinestrase inhibitory effects of geranylated flavonoids from Paulownia tomentosa fruits” (Bioorg Med Chem, 2012).
# pIC50, pKi: −log10 of the molar value.
# Key:
# Butyrylcholinesterase [1] = target: T1, Butyrylcholinesterase (Equus caballus, UniProt Q9N1N9); assay: Inhibition of equine BChE assessed as butyrylthiocholine iodide hydrolysis after 10 mins preincubation by spectrophotometry
# In short: (§1)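 Equine serum BChE (0.05 U/mL) mixed with sample in 100 mM sodium phosphate pH 8.0, held 10 min at room temperature; started with DTNB (3.3 mM) and butyrylthiocholine iodide (1 mM). 5-Thio-2-nitrobenzoate read at 412 nm, triplicate. IC50 as concentration giving 50% inhibition; kinetics by Lineweaver–Burk plots at rising substrate and inhibitor levels, Ki from Dixon plot.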
# Butyrylcholinesterase [2] = target: T1, Butyrylcholinesterase; assay: Mixed type inhibition of equine BChE using butyrylthiocholine iodide as substrate by Lineweaver-Burk double-reciprocal-plot and dixon plot analysis; in short: as §1
# Acetylcholinesterase [3] = target: T2, Acetylcholinesterase (Homo sapiens, UniProt P22303); assay: Inhibition of human erythrocyte AChE assessed as acetylthiocholine iodide hydrolysis after 10 mins preincubation by spectrophotometry
# In short: (§2)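 Human erythrocyte AChE (0.25 U/mL) with sample in 100 mM sodium phosphate pH 8.0, 10 min room temperature preincubation; started with DTNB (3.3 mM) and acetylthiocholine iodide (1 mM). Thiolate formation read at 412 nm, triplicate. IC50 as concentration for 50% inhibition; mode by Lineweaver–Burk plots over rising substrate and inhibitor, Ki by Dixon plot.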
# Acetylcholinesterase [4] = target: T2, Acetylcholinesterase; assay: Mixed type inhibition of human erythrocyte AChE using acetylthiocholine iodide as substrate by Lineweaver-Burk double-reciprocal-plot and dixon plot analysis; in short: as §2
# Acetylcholinesterase [5] = target: T2, Acetylcholinesterase; assay: Reversible inhibition of human erythrocyte AChE using assessed as acetylthiocholine iodide hydrolysis by spectrophotometry; details: TDE = time-dependent effect
# In short: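 hAChE (0.25 U/mL) with 1 mM acetylthiocholine in 100 mM sodium phosphate pH 8.0 at 37 °C, read continuously by spectrophotometer for 300 s. Reversibility from initial velocity versus enzyme amount at several inhibitor levels. Enzyme preincubated with inhibitor 0–60 min in 10 min steps; residual velocity (v/v0) followed; progress curves at one inhibitor level fitted by nonlinear regression.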
# Acetylcholinesterase [6] = target: T2, Acetylcholinesterase; assay: Binding affinity to human erythrocyte AChE
# In short: (§3)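 hAChE at 5 U/mL in 100 mM sodium phosphate pH 8.0 titrated with successive inhibitor additions. Excitation 276 nm, emission 300–400 nm, slits 2.0 nm, at 18 and 37 °C; triplicate means. Affinity constant KA and n from log[(F0−F)/F] = logKA + n log[Q] for static quenching.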
# Acetylcholinesterase [7] = target: T2, Acetylcholinesterase; assay: Binding affinity to human erythrocyte AChE assessed as fluorescence quenching by microplate reader; in short: as §3
# Acetylcholinesterase [8] = target: T2, Acetylcholinesterase; assay: Ratio of eriodictyol IC50 to compound IC50 for human erythrocyte AChE
# T1 sequence (Q9N1N9 whole entry): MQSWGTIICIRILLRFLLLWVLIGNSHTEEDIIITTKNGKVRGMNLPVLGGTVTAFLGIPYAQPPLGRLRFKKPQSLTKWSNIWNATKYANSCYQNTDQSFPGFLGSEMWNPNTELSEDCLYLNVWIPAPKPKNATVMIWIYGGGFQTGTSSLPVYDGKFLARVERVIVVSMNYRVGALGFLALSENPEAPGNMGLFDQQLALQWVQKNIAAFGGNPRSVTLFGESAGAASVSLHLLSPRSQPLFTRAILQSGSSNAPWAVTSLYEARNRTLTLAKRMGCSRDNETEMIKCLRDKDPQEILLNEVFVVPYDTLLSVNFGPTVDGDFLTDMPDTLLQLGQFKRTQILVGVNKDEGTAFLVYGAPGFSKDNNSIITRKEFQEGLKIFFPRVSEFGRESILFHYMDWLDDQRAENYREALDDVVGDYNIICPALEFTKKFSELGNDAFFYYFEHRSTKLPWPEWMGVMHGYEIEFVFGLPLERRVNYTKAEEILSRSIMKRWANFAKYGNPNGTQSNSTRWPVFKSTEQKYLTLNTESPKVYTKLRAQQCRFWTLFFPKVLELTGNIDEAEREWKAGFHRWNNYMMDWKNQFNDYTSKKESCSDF
# T2 sequence (P22303 whole entry): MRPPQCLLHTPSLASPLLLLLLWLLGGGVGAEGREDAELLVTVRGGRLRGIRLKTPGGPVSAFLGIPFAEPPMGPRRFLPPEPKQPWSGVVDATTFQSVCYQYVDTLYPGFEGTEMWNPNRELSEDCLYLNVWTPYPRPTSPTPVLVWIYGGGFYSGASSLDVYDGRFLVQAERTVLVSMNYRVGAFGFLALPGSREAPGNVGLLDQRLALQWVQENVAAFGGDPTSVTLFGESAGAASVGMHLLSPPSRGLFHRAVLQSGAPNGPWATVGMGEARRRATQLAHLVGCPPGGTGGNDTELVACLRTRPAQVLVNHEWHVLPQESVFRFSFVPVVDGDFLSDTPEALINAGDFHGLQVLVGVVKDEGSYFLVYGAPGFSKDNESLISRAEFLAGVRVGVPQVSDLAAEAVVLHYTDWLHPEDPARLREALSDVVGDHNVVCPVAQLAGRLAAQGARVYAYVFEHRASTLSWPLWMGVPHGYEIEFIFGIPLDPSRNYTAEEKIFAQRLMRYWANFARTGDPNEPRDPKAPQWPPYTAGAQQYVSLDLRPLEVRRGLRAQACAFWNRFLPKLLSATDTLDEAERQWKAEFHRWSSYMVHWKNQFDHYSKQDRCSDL
Compound,pIC50 (Butyrylcholinesterase [1]),pKi (Butyrylcholinesterase [2]),pIC50 (Acetylcholinesterase [3]),pKi (Acetylcholinesterase [4]),inhibition (Acetylcholinesterase [5]),inhibition (Acetylcholinesterase [3]),Ka (Acetylcholinesterase [6]) [×10³ L/M],KSV (Acetylcholinesterase [7]) [×10⁵ L/M],Ratio IC50 (Acetylcholinesterase [8])
COc1cc(C2CC(=O)c3c(cc(O)c(C/C=C(\C)CCC=C(C)C)c3O)O2)cc(OC)c1O (configuration not stated),4.10,4.12,3.50,–,–,–,–,–,–
CC(C)=CCC/C(C)=C/Cc1c(O)cc2c(c1O)C(=O)C[C@@H](c1ccc(O)cc1)O2 [BONANNIONE A],4.69,4.65,4.04,3.92,tde,Dose-dependent effect,–,–,–
COc1ccc([C@H]2Oc3cc(O)c(C/C=C(\C)CCC=C(C)C)c(O)c3C(=O)[C@@H]2O)cc1O,4.90,4.73,4.50,4.46,tde,Dose-dependent effect,2.7,0.0285,–
COc1cc([C@H]2Oc3cc(O)c(C/C=C(\C)CCC=C(C)C)c(O)c3C(=O)[C@@H]2O)ccc1O,4.95,4.74,4.31,4.17,tde,Dose-dependent effect,–,–,–
CNC(=O)Oc1ccc2c(c1)[C@]1(C)CCN(C)[C@@H]1N2C [PHYSOSTIGMINE],5.43,–,–,–,–,–,–,–,–
COc1ccc([C@@H]2CC(=O)c3c(cc(O)c(C/C=C(\C)CCC=C(C)C)c3O)O2)cc1O,4.59,4.63,4.03,4.02,tde,Dose-dependent effect,0.924,0.0103,–
COc1c(O)cc(C2Oc3cc(O)c(C/C=C(\C)CCC=C(C)C)c(O)c3C(=O)[C@@H]2O)cc1O (some centres not stated),5.42,5.35,4.81,4.77,tde,Dose-dependent effect,4.54,0.0369,–
COc1ccc([C@@H]2CC(=O)c3c(O)cc(O)cc3O2)cc1O [HESPERETIN],2.75,–,2.61,–,–,–,–,–,–
O=C1C[C@@H](c2ccc(O)c(O)c2)Oc2cc(O)cc(O)c21 [ERIODICTYOL],2.95,–,2.78,–,–,–,–,–,–
COc1cc([C@@H]2CC(=O)c3c(cc(O)c(C/C=C(\C)CCC=C(C)C)c3O)O2)ccc1O,4.61,4.63,3.96,3.83,tde,Dose-dependent effect,–,–,–
O=C1C[C@@H](c2ccc(O)cc2)Oc2cc(O)cc(O)c21 [NARINGENIN],2.83,–,2.69,–,–,–,–,–,–
COc1c(O)cc(C2CC(=O)c3c(cc(O)c(C/C=C(\C)CCC=C(C)C)c3O)O2)cc1O (configuration not stated),5.19,5.12,4.64,4.52,tde,Dose-dependent effect,–,–,–
CC(C)=CCC/C(C)=C/Cc1c(O)cc2c(c1O)C(=O)C[C@@H](c1ccc(O)c(O)c1)O2 [NYMPHAEOL A],5.85,5.92,5.14,5.08,tde,Dose-dependent effect,5.49,0.0577,200
